Data: ChEMBL document CHEMBL1828587, “Pyrazolo[1,5-a]pyrimidines, triazolo[1,5-a]pyrimidines and their tricyclic derivatives as corticotropin-releasing factor 1 (CRF₁) receptor antagonists” (Bioorg Med Chem, 2011)
Calls of active or inactive are those of the source. The rule behind the calls is not given here.

Key:
[1] = target: T1, Corticotropin-releasing factor receptor 1 (Homo sapiens, UniProt P34998); experiment: Displacement of [125I]-CRF from human CRF1 receptor expressed in CHO-K1 cells after 2 hrs by gamma counting; format: cell-based
T1 sequence (P34998 whole entry): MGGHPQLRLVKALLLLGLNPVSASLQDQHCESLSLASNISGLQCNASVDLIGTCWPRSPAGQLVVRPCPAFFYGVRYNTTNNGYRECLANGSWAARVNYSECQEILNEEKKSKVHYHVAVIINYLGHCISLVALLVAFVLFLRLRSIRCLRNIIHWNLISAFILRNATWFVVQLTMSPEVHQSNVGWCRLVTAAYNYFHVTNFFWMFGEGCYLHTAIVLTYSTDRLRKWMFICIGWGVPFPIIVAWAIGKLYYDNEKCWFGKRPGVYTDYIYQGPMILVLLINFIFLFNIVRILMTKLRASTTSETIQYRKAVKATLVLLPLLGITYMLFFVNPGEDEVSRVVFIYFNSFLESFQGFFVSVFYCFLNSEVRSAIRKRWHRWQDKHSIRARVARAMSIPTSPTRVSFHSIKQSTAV
Summary of the method: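 Crude membranes were made from CRF1-expressing CHO-K1 cells in 50 mmol/l Tris-HCl with 10 mmol/l MgCl, 2 mmol/l EDTA and aprotinin. Membranes were incubated with 125I human/rat CRF (0.5 nmol/l solution added) and test compound (1~10000 nmol/L) for 2 h at room temperature. Bound and free ligand were separated by centrifugation and the pellet washed with PBS/0.01% Triton X-100, then gamma-counted. Nonspecific binding was defined with 1 µmol/l unlabeled CRF. IC50 was taken from concentration–response curves.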

[2] = target: T1, Corticotropin-releasing factor receptor 1; experiment: Antagonist activity at human CRF1 receptor expressed in CHO-K1 cells assessed as inhibition of CRF-induced cAMP accumulation after 15 mins by cAMP enzyme immunoassay; format: functional, cell-based
Summary of the method: (§1)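 CRF1-expressing CHO-K1 cells seeded at 1×10^4 cells/well and cultured overnight. Cells were washed with F-12 and preincubated 10 min at 37 °C in F-12 containing 1 mmol/l IBMX. Test compound (1–10000 nmol/l) was then added together with CRF (10 nmol/l in the added medium). After 15 min at 37 °C, intracellular cAMP was measured by enzyme immunoassay. IC50 was taken from concentration–response curves.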

[3] = system: Rattus norvegicus; experiment: Anxiolytic activity against swim-stress-induced anxiety like behavior in Sprague-Dawley rat assessed as increase in spent time in open arms at 10 mg/kg, po administered 1 hr before stress-challenge by elevated plus-maze test; format: functional, organism-based; set-up: dose 10 mg/kg
Summary of the method: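 Male Sprague-Dawley rats (230–280 g) were dosed orally with compound in 0.5% MC, and tested 1 h after dosing. Rats were then placed on the elevated plus-maze (50 cm high) and video-tracked for 5 min for time in and entries into open arms. Results are mean ± S.E., n=16; vehicle vs drug by Dunnett test.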

[4] = Oral bioavailability in rat at 10 mg/kg; format: ADME, organism-based; settings: in vivo
Summary of the method: (§2)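 Fasted male rats (n = 4) received 1 mg/kg iv in saline/30% HP-β-CD or 10 mg/kg po in saline/0.5% MC. Jugular blood was sampled up to 72 h, and plasma obtained by centrifugation and stored at -70 °C. AUC, Cmax, Tmax, T1/2, Vss and CL were derived from plasma concentration–time courses. F = dose-normalized AUCpo/AUCiv ×100.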

[5] = Half life in rat at 10 mg/kg, po; format: ADME, organism-based; set-up: dose 10 mg/kg, route oral; settings: in vivo; summary of the method: as §2
[6] = Total clearance in rat at 1 mg/kg, iv; format: ADME, organism-based; set-up: dose 1 mg/kg, route intravenous; settings: in vivo; summary of the method: as §2
[7] = AUC (0 to infinity) in rat at 10 mg/kg, po; format: ADME, organism-based; set-up: time infinity, dose 10 mg/kg, route oral; settings: plasma
Summary of the method: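 Single oral dose of 10 mg/kg in saline containing 0.5% MC (w/v), given to fasted male rats (n = 4). Heparinized jugular vein blood taken at 1, 2, 4, 6, 8, 24, 48, 72 h. Plasma stored at -70 °C. AUC to infinity derived from the plasma concentration time course.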

[8] = Half life in rat at 1 mg/kg, iv; format: ADME, organism-based; set-up: dose 1 mg/kg, route intravenous; settings: in vivo; summary of the method: as §2
[9] = Tmax in rat at 10 mg/kg, po; format: ADME, organism-based; set-up: dose 10 mg/kg, route oral; settings: in vivo; summary of the method: as §2
[10] = target: T2, Corticotropin-releasing factor receptor 1 (Rattus norvegicus, UniProt P35353); experiment: Antagonist activity at rat CRF1 receptor expressed in CHO-K1 cells assessed as inhibition of CRF-induced cAMP accumulation after 15 mins by cAMP enzyme immunoassay; format: functional, cell-based; summary of the method: as §1
T2 sequence (P35353 whole entry): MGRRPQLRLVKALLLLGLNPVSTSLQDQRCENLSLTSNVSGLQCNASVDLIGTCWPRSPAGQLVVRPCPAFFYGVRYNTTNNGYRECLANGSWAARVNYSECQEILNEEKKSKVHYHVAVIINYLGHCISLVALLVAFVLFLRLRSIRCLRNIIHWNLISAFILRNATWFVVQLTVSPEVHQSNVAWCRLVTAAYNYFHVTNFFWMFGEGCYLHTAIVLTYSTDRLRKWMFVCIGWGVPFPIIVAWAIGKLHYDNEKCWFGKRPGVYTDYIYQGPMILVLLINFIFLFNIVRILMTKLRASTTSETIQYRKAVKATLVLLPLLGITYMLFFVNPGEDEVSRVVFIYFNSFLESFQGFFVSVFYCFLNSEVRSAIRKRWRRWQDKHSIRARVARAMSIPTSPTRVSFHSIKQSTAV

[11] = AUC (0 to infinity) in rat at 1 mg/kg, iv; format: ADME, organism-based; set-up: dose 1 mg/kg, route intravenous, time infinity; settings: plasma
Summary of the method: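 Single iv dose of 1 mg/kg in saline containing 30% HP-β-CD (w/v), given to fasted male rats (n = 4). Plasma stored at -70 °C. AUC derived from the plasma concentration time course.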

[12] = Ratio of drug level in brain to plasma in rat at 10 mg/kg, po after 1 hr; format: ADME, organism-based; set-up: dose 10 mg/kg, route oral; settings: read-out: BPR
Summary of the method: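 Rats were dosed orally at 10 mg/kg. Kp was calculated as brain content divided by plasma concentration, 1.0 h after dosing.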

[13] = Cmax in rat at 10 mg/kg, po; format: ADME, organism-based; set-up: dose 10 mg/kg, route oral; settings: in vivo; summary of the method: as §2
[14] = Volume of distribution at steady state in rat at 1 mg/kg, iv; format: ADME, organism-based; set-up: dose 1 mg/kg, route intravenous; settings: in vivo, read-out: Vdss; summary of the method: as §2

Row | SMILES | IC50 [1] | EC50 [2] | also measured
1 | CCC(CC)n1ccc2c(Nc3ccc(OC)cc3Cl)nc3ccnn3c21 | 3.2 nM | 0.7 nM | –
2 | CCCN(CCC)c1c(OC)c(Nc2ccc(OC)cc2Cl)nc2ccnn12 | 13 nM | 883 nM | –
3 | CCCN(CCC)c1c(C2CCCC2)c(Nc2ccc(OC)cc2Cl)nc2ccnn12 | 308 nM | – | –
4 | C=CCN(c1cc(N(CCC)CCC)n2nccc2n1)c1ccc(OC)cc1Cl | 4.4 nM | 28.9 nM | –
5 | CCCN(CCC)c1cc(N(C)c2ccc(OC)cc2Cl)nc2nccn12 | 67 nM | – | –
6 | CCc1cc(OC)ccc1Nc1nc2ccnn2c2c1ccn2C(CC)CC | 2.4 nM | 3.5 nM | –
7 | CCc1ccc(Oc2nc3ccnn3c3c2ccn3C(CC)CC)c(OC)c1 | 7 nM | 5.6 nM | –
8 | CCCN(CCC)c1c(C)c(Nc2ccc(OC)cc2Cl)nc2ncnn12 | 8 nM | 9 nM | –
9 | CCCN(CCC)c1cc(N(CCOC)c2ccc(OC)cc2Cl)nc2ccnn12 | 680 nM | – | –
10 | CCCN(CCC)c1cc(N(C)c2ccc(OC)cc2Cl)nc2ncnn12 | 33 nM | 889 nM | –
11 | CCCN(CCC)c1cc(N(CC)c2ccc(OC)cc2Cl)nc2ccnn12 | 31.6 nM | 18.6 nM | –
12 | CCCN(CCC)c1cc(N(COC)c2ccc(OC)cc2Cl)nc2ccnn12 | 15 nM | 4.4 nM | –
13 | CCCN(CCC)c1cc(N(CC2CC2)c2ccc(OC)cc2Cl)nc2ccnn12 | 213 nM | – | –
14 | CCC(CC)Nc1c(C)c(Nc2ccc(OC)cc2Cl)nc2ccnn12 | 7.4 nM | 7.4 nM | –
15 | CCC(CC)Nc1c(C)c(Nc2ccc(OC)cc2Cl)nc2ncnn12 | 16 nM | 58 nM | –
16 | CCCN(CCC)c1c(C)c(Nc2ccc(OC)cc2Cl)nc2ccnn12 | 8 nM | 4 nM | Activity [3]: Active; bioavailability [4]: 16%; half-life [5]: 3.4 h; clearance [6]: 186 mL/min/kg; AUC(0-inf) [7]: 153 ng·h/mL; half-life [8]: 1.7 h; Tmax [9]: 4 h; EC50 [10]: 81 nM; AUC(0-inf) [11]: 96 ng·h/mL; Kp at 1 h [12]: 6.2; Cmax [13]: 27.4 ng/mL; Vd [14]: 14.4 L/kg

Row | SMILES | IC50 [1] | EC50 [2] | also measured
17 | CCCc1c(Nc2ccc(OC)cc2Cl)nc2ccnn2c1N(CCC)CCC | 32 nM | 95 nM | –
18 | CCCN(CCC)c1nc(N(C)c2ccc(OC)cc2Cl)nc2ccnn12 | 20 nM | 26 nM | –
19 | CCCN(CCC)c1cc(N(C)c2ccc(OC)cc2Cl)nc2ccnn12 | 20 nM | 97 nM | –
20 | CCc1cc(Cl)ccc1Nc1nc2ccnn2c2c1ccn2C(CC)CC | 4.7 nM | 3.9 nM | –
21 | CCCN(CCC)c1cc(Nc2ccc(OC)cc2Cl)nc2ccnn12 | 61 nM | 53 nM | –
22 | C=C(C)CN(c1cc(N(CCC)CCC)n2nccc2n1)c1ccc(OC)cc1Cl | 76.7 nM | 856 nM | –
23 | CCCCc1c(Nc2ccc(OC)cc2Cl)nc2ccnn2c1N(CCC)CCC | 340 nM | – | –
24 | CCC(CC)n1ccc2c(Nc3c(C)cc(C)cc3C)nc3ccnn3c21 | 6.1 nM | 4.1 nM | –
25 | CCC(CC)n1ccc2c(Cc3c(C)cc(C)cc3C)nc3ccnn3c21 | 7.1 nM | 32.2 nM | –
26 | CCC(CC)Nc1cc(Nc2ccc(OC)cc2Cl)nc2ccnn12 | 14 nM | 113 nM | –
27 | CCCN(CCC)c1c(C)c(Nc2ccc(OC)cc2Cl)nc2nccn12 | 12 nM | 46 nM | –
28 | CCCN(CCC)c1cc(N(CCC)c2ccc(OC)cc2Cl)nc2ccnn12 | 418 nM | 75.7 nM | –
29 | CCCN(CCC)c1c(C(C)C)c(Nc2ccc(OC)cc2Cl)nc2ccnn12 | 113 nM | 234 nM | –
30 | CCC(CC)Nc1cc(N(C)c2ccc(OC)cc2Cl)nc2ncnn12 | 42 nM | 367 nM | –
31 | CCCN(CCC)c1cc(N(CC)c2ccc(OC)cc2Cl)nc2nccn12 | 42 nM | 76 nM | –
32 | CCCN(CCC)c1c(CC)c(Nc2ccc(OC)cc2Cl)nc2ccnn12 | 4.2 nM | 8.6 nM | –
